Measurements reported in paper PMC6396672 (OncoTargets and therapy, 2019).
Read-outs that look alike come from different tables or passages of the source.

What was measured:
L-02 cells = experiment: MTT assay, cell survival; assay type: cell-based
Summary of the method: (§1)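 Compounds were dissolved in DMSO and diluted in DMEM. Cells were treated at 0.01, 0.03, 0.1, 0.3, 1, 3 and 10 μmol/L, and viability was read by MTT. Inhibition rates were calculated, and IC25, IC50 and ICmax were derived by curve fitting.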

MHCC97-H cells = experiment: MTT assay, cell survival; assay type: cell-based; conditions: for IC50: Homo sapiens, MHCC97H
Summary of the method: as §1

LM-3 cells = experiment: MTT assay, cell survival; assay type: cell-based
Summary of the method: as §1

HepG2 cells = experiment: MTT assay, cell survival; assay type: cell-based; conditions: for IC50: Homo sapiens
Summary of the method: as §1

MHCC97-L cells = experiment: MTT assay, cell survival; assay type: cell-based; conditions: for IC50: MHCC97L
Summary of the method: as §1

MHCC97-H tumors = experiment: In vivo antitumor effect, subcutaneous tumor model; conditions: nude mice
Summary of the method: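 Nude (T-cell-deficient) mice, aged 4–6 weeks, were injected subcutaneously with 1×10^6 MHCC97-H cells per animal. Treatment started 3–4 days after injection: sorafenib 2 mg/kg given orally every 2 days, ten doses over 21 days. Mice were then harvested and tumour volumes or weights measured. Inhibition rates were calculated from tumour volume or weight.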

[1] = system: EMT-related genes in MHCC97-H cells; experiment: qPCR of EMT-related genes; assay type: cell-based; conditions: ARQ-197 at IC25 concentration
Summary of the method: (§2)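 Total RNA from treated HCC cells was extracted and reverse transcribed. Target mRNAs were measured by real-time qPCR with gene-specific primers and normalised to β-actin mRNA. EMT targets were E-cadherin, N-cadherin and vimentin; MDR targets were CYP3A4, MDR-1 and UGT1A9.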

[2] = system: MDR-related genes in MHCC97-H cells; experiment: qPCR of MDR-related genes; assay type: cell-based; conditions: ARQ-197 at IC25 concentration
Summary of the method: as §2

ETS-1 = experiment: Gene reporter luciferase assay EBS-Luc; assay type: cell-based; conditions: MHCC97-H cells, dose-dependent
PXR = conditions: MHCC97-H cells, dose-dependent
[3] = Clearance of sorafenib in cultured cells by LC-MS/MS; assay type: in vitro ADME; conditions: human, MHCC97-H cells (cultured HCC cells), Half-life of sorafenib (t1/2)
Summary of the method: (§3)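 Cultured human HCC cells (with or without the co-treatment or siRNA named in the line) were exposed to sorafenib at 1 μmol/L for 12 hours, then harvested at set time points. Samples were extracted with acetonitrile, and the remaining sorafenib was quantified by LC-MS/MS. Half-life (t1/2) was calculated from the decline over time.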

[4] = as above; assay type: in vitro ADME; conditions: human, LM-3 cells (cultured HCC cells), Half-life of sorafenib (t1/2), LM-3 cultured cells
Summary of the method: as §3

[5] = as above; assay type: in vitro ADME; conditions: human, HepG2 cells (cultured HCC cells), Half-life of sorafenib (t1/2)
Summary of the method: as §3

[6] = as above; assay type: in vitro ADME; conditions: human, MHCC97-L cells (cultured HCC cells), Half-life of sorafenib (t1/2)
Summary of the method: as §3

[7] = system: subcutaneous MHCC97-H tumors; experiment: Clearance of sorafenib in subcutaneous tumor by LC-MS/MS; assay type: in vivo, nude mice; conditions: PXR siRNA +siRNA
Summary of the method: (§4)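 Nude mice (T-cell deficient, 4–6 weeks) carried subcutaneous tumours grown from injected HCC cells; siRNA sequences were described in earlier work. Sorafenib solution was injected into the tumours, and tissue was harvested at set time points. Samples were extracted with acetonitrile, and residual sorafenib was quantified by LC-MS/MS. t1/2 was obtained by curve fitting.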

subcutaneous LM-3 tumors = experiment: as above; assay type: in vivo, nude mice; conditions: LM-3 subcutaneous tumor, ETS-1 siRNA
Summary of the method: as §4

O=C1NC(=O)[C@@H](c2cn3c4c(cccc24)CCC3)[C@@H]1c1c[nH]c2ccccc12 [ARQ-197]
IC50 (L-02 cells; Homo sapiens, L02, read-out: IC50 values): 7.59 ± 0.78 µM | IC25 values (L-02 cells; L-02, MTT): 3.44 ± 0.24 µmol/L | IC50 (MHCC97-H cells; read-out: IC50 values, MHCC97-H, MTT): 760 ± 220 nM | IC25 values (MHCC97-H cells; MHCC97-H, MTT): 0.09 ± 0.01 µmol/L | ICmax values (maximum action concentration) (MHCC97-H cells; MHCC97-H, MTT): 3.56 ± 0.65 µmol/L | IC50 (LM-3 cells; LM3, read-out: IC50 values, LM-3, MTT): 670 ± 160 nM | IC25 values (LM-3 cells; LM-3, MTT): 0.08 ± 0.02 µmol/L | ICmax values (maximum action concentration) (LM-3 cells; LM-3, MTT): 4.62 ± 0.80 µmol/L | IC25 values (HepG2 cells; HepG2, MTT): 0.23 ± 0.07 µmol/L | ICmax values (maximum action concentration) (HepG2 cells; HepG2, MTT): 9.55 ± 0.57 µmol/L | IC50 (HepG2 cells; HepG2, read-out: IC50 values, HepG2, MTT): 1990 ± 470 nM | IC25 values (MHCC97-L cells; MHCC97-L, MTT): 1.29 ± 0.52 µmol/L | IC50 (MHCC97-L cells; read-out: IC50 values, MHCC97-L, MTT): 4630 ± 930 nM | effect of ARQ-197 on the antitumor effect of sorafenib in vivo (MHCC97-H tumors; 3 mg/kg ARQ-197 + 2 mg/kg sorafenib compared to sorafenib alone, MHCC97-H tumors): significantly enhanced the antitumor effect of sorafenib | subcutaneous growth of MHCC97-H tumors (MHCC97-H tumors; 3 mg/kg ARQ-197, oral, compared to vehicle controls): inhibited the subcutaneous growth of MHCC97-H tumors | expression of E-cadherin (mRNA) [1]: enhanced | expression of N-cadherin (mRNA) [1]: decreased | expression of vimentin (mRNA) [1]: decreased | expression of Cyp3a4 (mRNA) [2]: decreased | expression of Mdr-1 (mRNA) [2]: decreased | expression of Ugt1a9 (mRNA) [2]: decreased | luciferase activity of EBS-Luc reporter (ETS-1): inhibited | luciferase activity of DR3-Luc reporter (PXR): inhibited

CNC(=O)c1cc(Oc2ccc(NC(=O)Nc3ccc(Cl)c(C(F)(F)F)c3)cc2)ccn1 [sorafenib]
IC50 (MHCC97-H cells; read-out: IC50 values of sorafenib, MHCC97-H, solvent control): 1390 ± 460 nM | IC50 (LM-3 cells; LM3, read-out: IC50 values of sorafenib, LM-3, solvent control): 1290 ± 250 nM | IC50 (HepG2 cells; HepG2, read-out: IC50 values of sorafenib, HepG2, solvent control): 1680 ± 420 nM | IC50 (MHCC97-L cells; read-out: IC50 values of sorafenib, MHCC97-L, ARQ-197): 970 ± 390 nM | IC50 (MHCC97-L cells; read-out: IC50 values of sorafenib, MHCC97-L, solvent control): 2730 ± 400 nM | half-life at 1 μmol/L ([3]; ARQ-197): 816 ± 39 min | half-life at 1 μmol/L ([3]; ETS-1 siRNA): 831 ± 50.4 min | half-life at 1 μmol/L ([3]; ETS-1 siRNA +ARQ-197): 812 ± 13.8 min | half-life at 1 μmol/L ([3]; PXR siRNA): 1060 ± 54.6 min | half-life at 1 μmol/L ([3]; PXR siRNA +siRNA): 1060 ± 52.8 min | half-life at 1 μmol/L ([3]; solvent control): 545 ± 25.8 min | half-life at 1 μmol/L ([4]; ARQ-197): 865 ± 40.2 min | half-life at 1 μmol/L ([4]; ETS-1 siRNA): 937 ± 27.6 min | half-life at 1 μmol/L ([4]; ETS-1 siRNA +ARQ-197): 913 ± 10.8 min | half-life at 1 μmol/L ([4]; PXR siRNA): 1080 ± 15 min | half-life at 1 μmol/L ([4]; PXR siRNA +siRNA): 1110 ± 40.2 min | half-life at 1 μmol/L ([4]; solvent control): 596 ± 34.2 min | half-life at 1 μmol/L ([5]; ARQ-197): 748 ± 37.2 min | half-life at 1 μmol/L ([5]; solvent control): 577 ± 49.2 min | half-life at 1 μmol/L ([6]; ARQ-197): 755 ± 10.8 min | half-life at 1 μmol/L ([6]; solvent control): 613 ± 30.6 min | Half-life of sorafenib (t1/2) [7]: 40.13 ± 0.83 h | Half-life of sorafenib (t1/2) (subcutaneous LM-3 tumors): 39.45 ± 0.74 h
